≈ marks a conversion by molar mass, not a printed value. Calls of active or inactive are those of the source. The rule behind the calls is not given here. Where a SMILES comes first, the peptide text is derived from it. [ ]: non-standard residue; d: D form. The star is where a group is joined. X1 = CC(=O)OC[C@H](CC(C)C)N*; Aib = CC(C)(N)C(=O)O
Tests used:
Bacillus subtilis = experiment: Antimicrobial activity against Bacillus subtilis ATCC 6633 at 100 ug/disk after 24 hrs by standard disk assay; format: functional; conditions: ATCC 6633, 24 h, read-out: IZ
Summary of the method: (§1)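 Bacteria grown on nutrient agar at 37 °C. Test plates seeded with 5×10^5 cells per mL. Compound loaded onto 6 mm filter disks placed on the agar. Inhibition zone diameters read after 24 h.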

Brevibacillus brevis = experiment: Antimicrobial activity against Bacillus brevis ATCC 9999 at 100 ug/disk after 24 hrs by standard disk assay; format: functional; conditions: ATCC 9999, 24 h, read-out: IZ; summary of the method: as §1
Micrococcus luteus = experiment: Antimicrobial activity against Micrococcus luteus ATCC 21415 at 100 ug/disk after 24 hrs by standard disk assay; format: functional; conditions: ATCC 21415, 24 h, read-out: IZ; summary of the method: as §1
[1] = Cytotoxicity against human COLO320 cells; format: functional, cell-based; conditions: COLO 320
Summary of the method: (§2)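 Cells were grown and assayed in RPMI 1640 medium, and the IC50 was reported.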

L1210 [2] = experiment: Cytotoxicity against mouse L1210 cells at 100 ug/ml; format: functional, cell-based
L1210 [3] = experiment: Cytotoxicity against mouse L1210 cells; format: functional, cell-based; summary of the method: as §2

Structure (SMILES): CC(=O)N[C@@H](CC(C)C)C(=O)NC(C)(C)C(=O)N1CCC[C@H]1C(=O)NC(C)(C)C(=O)N[C@@H](CC(C)C)C(=O)NC(C)(C)C(=O)N1CCC[C@H]1C(=O)N[C@@H](C)C(=O)NC(C)(C)C(=O)N1CCC[C@H]1C(=O)N[C@H](C(=O)N[C@H](CO)CC(C)C)C(C)C [CERVININ]
- zone of inhibition at 100 µg/disc (Bacillus subtilis): 8 mm
- zone of inhibition at 100 µg/disc (Brevibacillus brevis): 7 mm
- zone of inhibition at 100 µg/disc (Micrococcus luteus): 15 mm
- IC50 [1]: 80 µg/mL (≈ 67.4 µM)
- Activity (L1210 [2]): inactive

Structure (SMILES): CC(=O)N[C@@H](CC(C)C)C(=O)NC(C)(C)C(=O)N1CCC[C@H]1C(=O)NC(C)(C)C(=O)N[C@@H](CC(C)C)C(=O)NC(C)(C)C(=O)N1CCC[C@H]1C(=O)N[C@@H](C)C(=O)NC(C)(C)C(=O)N1CCC[C@H]1C(=O)N[C@H](C(=O)N[C@H](COC(C)=O)CC(C)C)C(C)C (Ac-L[Aib]P[Aib]L[Aib]PA[Aib]PV-X1)
- zone of inhibition at 100 µg/disc (Bacillus subtilis): 11 mm
- zone of inhibition at 100 µg/disc (Brevibacillus brevis): 10 mm
- zone of inhibition at 100 µg/disc (Micrococcus luteus): 16 mm
- IC50 (L1210 [3]): 32 µg/mL (≈ 26 µM)
- IC50 [1]: 40 µg/mL (≈ 32.5 µM)

From ChEMBL document CHEMBL1146514, “New peptaibols from Mycogone cervina” (J Nat Prod, 2004)
